According to ChEMBL document CHEMBL1138940, “Design and synthesis of orally efficacious benzimidazoles as melanin-concentrating hormone receptor 1 antagonists” (Bioorg Med Chem Lett, 2006):

Columns and labels:
[1] = molecular target: Melanin-concentrating hormone receptor 2 (Homo sapiens) (UniProt Q969V1); assay: Binding affinity to human MCHR2 assessed as inhibition of MCH-mediated calcium ion influx by FLIPR assay; type: functional
[2] = molecular target: T1, Melanin-concentrating hormone receptor 1 (Homo sapiens, UniProt Q99705); assay: Binding affinity to human MCHR1 by radioligand binding assay
[3] = molecular target: Melanin-concentrating hormone receptor 1 (Mus musculus) (UniProt Q8JZL2); assay: Inhibition of MCH-ADO binding to mouse brain at 30 mg/kg, po after 24 hrs; type: functional, organism-based; set-up: dose 30 mg/kg
Summary of the method: (§1)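 Mouse ex vivo receptor binding after a single 30 mg/kg oral dose: MCH-ADO binding was measured at 6 h and 24 h post-dose and expressed as percent inhibition relative to vehicle controls, mean ± SEM, n = 3.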

[4] = system: Mus musculus; assay: Inhibition of cumulative food intake in DIO mouse at 30 mg/kg, po after 24 hrs; type: functional
Summary of the method: (§2)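 Diet-induced obese mice were fasted 24 h, then given 30 mg/kg orally 1 h before dark onset. Food was returned at dark onset, and cumulative intake was measured at 2, 6 and 24 h. Results are expressed as percent inhibition versus vehicle-treated controls.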

[5] = molecular target: Melanin-concentrating hormone receptor 1 (Mus musculus) (UniProt Q8JZL2); assay: Inhibition of MCH-ADO binding to mouse brain at 30 mg/kg, po after 6 hrs; type: functional, organism-based; set-up: dose 30 mg/kg; summary of the method: as §1
[6] = system: Mus musculus; assay: Inhibition of cumulative food intake in DIO mouse at 30 mg/kg, po after 6 hrs; type: functional; summary of the method: as §2
[7] = molecular target: T1, Melanin-concentrating hormone receptor 1; assay: Binding affinity to human MCHR1 assessed as inhibition of MCH-mediated calcium ion influx by FLIPR assay; type: functional
Summary of the method: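 Functional antagonism at human MCH-R1: cells expressing hMCH-R1 were read by FLIPR for block of MCH-mediated Ca2+ influx, and the value was reported as Kb.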

[8] = system: Mus musculus; assay: Inhibition of cumulative food intake in DIO mouse at 30 mg/kg, po after 2 hrs; type: functional; summary of the method: as §2
[9] = system: Rattus norvegicus; assay: AUC(0-6h) in rat at 10 mg/kg, po; details: in vivo

Chain of Melanin-concentrating hormone receptor 2 (Homo sapiens) (Q969V1 whole entry): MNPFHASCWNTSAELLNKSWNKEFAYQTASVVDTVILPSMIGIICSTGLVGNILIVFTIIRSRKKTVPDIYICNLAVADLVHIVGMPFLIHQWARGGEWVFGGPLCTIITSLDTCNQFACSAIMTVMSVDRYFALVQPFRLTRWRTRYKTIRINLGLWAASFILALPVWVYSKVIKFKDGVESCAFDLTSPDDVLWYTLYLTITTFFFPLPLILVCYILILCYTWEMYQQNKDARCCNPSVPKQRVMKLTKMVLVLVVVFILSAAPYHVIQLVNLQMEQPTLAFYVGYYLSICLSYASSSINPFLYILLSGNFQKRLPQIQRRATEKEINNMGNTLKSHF
T1 sequence (Q99705 whole entry): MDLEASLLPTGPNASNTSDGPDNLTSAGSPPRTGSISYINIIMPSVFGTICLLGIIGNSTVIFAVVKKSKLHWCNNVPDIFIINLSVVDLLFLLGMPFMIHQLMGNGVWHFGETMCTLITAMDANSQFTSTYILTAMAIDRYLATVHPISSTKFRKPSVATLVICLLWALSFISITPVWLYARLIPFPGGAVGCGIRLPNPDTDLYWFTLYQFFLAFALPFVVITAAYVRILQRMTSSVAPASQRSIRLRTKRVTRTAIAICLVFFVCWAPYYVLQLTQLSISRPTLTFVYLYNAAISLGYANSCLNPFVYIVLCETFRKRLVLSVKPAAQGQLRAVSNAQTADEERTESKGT
Chain of Melanin-concentrating hormone receptor 1 (Mus musculus) (Q8JZL2 whole entry): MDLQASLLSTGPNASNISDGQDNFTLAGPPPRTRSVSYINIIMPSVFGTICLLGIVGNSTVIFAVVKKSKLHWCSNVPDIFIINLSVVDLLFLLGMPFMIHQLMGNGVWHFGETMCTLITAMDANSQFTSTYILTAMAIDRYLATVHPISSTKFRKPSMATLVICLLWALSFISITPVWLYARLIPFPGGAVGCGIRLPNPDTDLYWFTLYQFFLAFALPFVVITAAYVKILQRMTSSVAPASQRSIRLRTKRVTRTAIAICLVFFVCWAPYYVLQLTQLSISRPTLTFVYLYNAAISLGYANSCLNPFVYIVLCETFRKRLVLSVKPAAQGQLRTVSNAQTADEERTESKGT

Compound | Activity [1] [µM] | Ki [2] [nM] | also measured
CS(=O)(=O)N1CCC(=C(c2ccc(-c3cccc(C#N)c3)cc2)c2nc3cc(F)c(C(F)(F)F)cc3[nH]2)CC1 | > 3 | 71.4 | 
N#Cc1cccc(-c2ccc(C(=C3CCN(CC4CC4)CC3)c3nc4cc(Cl)c(Cl)cc4[nH]3)cc2)c1 | > 3 | 15 | inhibition [3]: 54%; inhibition in vivo at 30 mg/kg [4]: 26.8%; inhibition [5]: 68%; inhibition in vivo at 30 mg/kg [6]: 41.8%; Kb [7]: 70 nM; inhibition in vivo at 30 mg/kg [8]: 37.4%; AUC [9]: 6640 ng·h/mL
CN(C)C(=O)N1CCC2(CC1)CC2(c1ccc(-c2cccc(C#N)c2)cc1)c1nc2cc(F)c(C(F)(F)F)cc2[nH]1 (configuration not stated) | > 3 | 32 | 
N#Cc1cncc(-c2ccc(C(=C3CCN(CC4CC4)CC3)c3nc4cc(C(F)(F)F)c(F)cc4[nH]3)cc2)c1 | > 3 | 10.3 | 
CC(C)S(=O)(=O)N1CCC2(CC1)CC2(c1ccc(-c2cccc(C#N)c2)cc1)c1nc2cc(F)c(C(F)(F)F)cc2[nH]1 (configuration not stated) | > 3 | 67 | 
CC(C)S(=O)(=O)N1CCC(=C(c2ccc(-c3cccc(C#N)c3)cc2)c2nc3cc(F)c(C(F)(F)F)cc3[nH]2)CC1 | > 3 |  | 
CS(=O)(=O)c1cccc(-c2ccc(C(=C3CCN(CC4CC4)CC3)c3nc4cc(F)c(C(F)(F)F)cc4[nH]3)cc2)c1 | > 3 |  | 
N#Cc1cnc(O)c(-c2ccc(C(=C3CCN(CC4CC4)CC3)c3nc4cc(F)c(C(F)(F)F)cc4[nH]3)cc2)c1 | > 3 |  | 
NC(=O)c1cccc(-c2ccc(C(=C3CCN(CC4CC4)CC3)c3nc4cc(F)c(C(F)(F)F)cc4[nH]3)cc2)c1 | > 3 |  | 
N#Cc1ccc(F)c(-c2ccc(C(=C3CCN(CC4CC4)CC3)c3nc4cc(C(F)(F)F)c(F)cc4[nH]3)cc2)c1 |  | 3.9 | AUC [9]: 3000 ng·h/mL
N#Cc1cccc(-c2ccc(C3(c4nc5cc(C(F)(F)F)c(F)cc5[nH]4)CC34CCN(Cc3ccccc3)CC4)cc2)c1 (configuration not stated) | > 3 |  | 
CC(=O)N1CCC(=C(c2ccc(-c3cccc(C#N)c3)cc2)c2nc3cc(F)c(C(F)(F)F)cc3[nH]2)CC1 | > 3 | 31 | inhibition [5]: 48%; AUC [9]: 5250 ng·h/mL
N#Cc1cccc(-c2ccc(C(=C3CCN(CC4CC4)CC3)c3nc4cc(C#N)ccc4[nH]3)cc2)c1 | > 3 |  | 
N#Cc1c[nH]c(=O)c(-c2ccc(C(=C3CCN(CC4CC4)CC3)c3nc4cc(C(F)(F)F)c(F)cc4[nH]3)cc2)c1 |  | 99 | 
N#Cc1cccc(-c2ccc(C(=C3CCN(CCO)CC3)c3nc4cc(F)c(C(F)(F)F)cc4[nH]3)cc2)c1 | > 3 |  | 
N#Cc1cccc(-c2ccc(C(=C3CCN(CC(N)=O)CC3)c3nc4cc(F)c(C(F)(F)F)cc4[nH]3)cc2)c1 | > 3 |  | 
N#Cc1cccc(-c2ccc(C3(c4nc5cc(C(F)(F)F)c(F)cc5[nH]4)CC34CCN(C(=O)N3CCCC3)CC4)cc2)c1 (configuration not stated) | > 3 |  | 
N#Cc1cccc(-c2ccc(C(=C3CCN(CC4CC4)CC3)c3nc4cc(C(F)(F)F)c(F)cc4[nH]3)cc2)c1 | > 3 |  | inhibition [3]: 84%; inhibition in vivo at 30 mg/kg [4]: 18.6%; inhibition [5]: 96%; inhibition in vivo at 30 mg/kg [6]: 32.6%; inhibition in vivo at 30 mg/kg [8]: 31%
Fc1cc2[nH]c(C(=C3CCN(CC4CC4)CC3)c3ccc(-c4cncnc4)cc3)nc2cc1C(F)(F)F | > 3 |  | 
CCN(CC)CCN1CCC2(CC1)CC2(c1ccc(-c2cccc(C#N)c2)cc1)c1nc2cc(F)c(C(F)(F)F)cc2[nH]1 (configuration not stated) | > 3 | 15 | 
N#Cc1cccc(-c2ccc(C(=C3CCN(C(=O)C4CC4)CC3)c3nc4cc(C(F)(F)F)c(F)cc4[nH]3)cc2)c1 | > 3 | 31 | 

Compound | Activity [1] [µM] | Ki [2] [nM] | also measured
CN(C)S(=O)(=O)N1CCC(=C(c2ccc(-c3cccc(C#N)c3)cc2)c2nc3cc(F)c(C(F)(F)F)cc3[nH]2)CC1 | > 3 | 64 | 
N#Cc1cccc(-c2ccc(C(=C3CCN(CC4CC4)CC3)c3nc4cc(F)c(F)cc4[nH]3)cc2)c1 | > 3 | 52 | 
N#Cc1cccc(-c2ccc(C(=C3CCN(Cc4nccs4)CC3)c3nc4cc(C(F)(F)F)c(F)cc4[nH]3)cc2)c1 | > 3 | 45 | 
N#Cc1cccc(-c2ccc(C(=C3CCNCC3)c3nc4cc(C(F)(F)F)c(F)cc4[nH]3)cc2)c1 | > 3 | 3.6 | 
N#Cc1cccc(-c2ccc(C(=C3CCN(CCO)CC3)c3nc4cc(C(F)(F)F)c(F)cc4[nH]3)cc2)c1 |  | 7.2 | 
CN(C)C(=O)N1CCC(=C(c2ccc(-c3cccc(C#N)c3)cc2)c2nc3cc(F)c(C(F)(F)F)cc3[nH]2)CC1 | > 3 | 37 | inhibition [5]: 50%; AUC [9]: 1290 ng·h/mL
CCN(CC)C(=O)N1CCC(=C(c2ccc(-c3cccc(C#N)c3)cc2)c2nc3cc(F)c(C(F)(F)F)cc3[nH]2)CC1 | > 3 | 22 | 
N#Cc1cccc(-c2ccc(C3(c4nc5cc(C(F)(F)F)c(F)cc5[nH]4)CC34CCN(CC3CC3)CC4)cc2)c1 (configuration not stated) | > 3 |  | inhibition [5]: 74%
N#Cc1ccccc1-c1ccc(C(=C2CCN(CC3CC3)CC2)c2nc3cc(C(F)(F)F)c(F)cc3[nH]2)cc1 | > 3 | 464 | 
Cn1cccc1C(=O)N1CCC(=C(c2ccc(-c3cccc(C#N)c3)cc2)c2nc3cc(C(F)(F)F)c(F)cc3[nH]2)CC1 |  | 10.1 | 
Oc1ccc(-c2ccc(C(=C3CCN(CC4CC4)CC3)c3nc4cc(F)c(C(F)(F)F)cc4[nH]3)cc2)cn1 | > 3 | 174 | 
NC(=O)c1cccc(-c2ccc(C(=C3CCN(CC4CC4)CC3)c3nc4cc(C(F)(F)F)c(F)cc4[nH]3)cc2)c1 |  | 77 | 
N#Cc1cccc(-c2ccc(C3(c4nc5cc(F)c(C(F)(F)F)cc5[nH]4)CC34CCN(CC(=O)O)CC4)cc2)c1 (configuration not stated) | > 3 | 41 | 
N#Cc1ccc(F)c(-c2ccc(C(=C3CCN(CC4CC4)CC3)c3nc4cc(F)c(C(F)(F)F)cc4[nH]3)cc2)c1 | > 3 |  | inhibition [3]: 80%; inhibition [5]: 92%
N#Cc1cccc(-c2ccc(C(=C3CCN(CC(N)=O)CC3)c3nc4cc(C(F)(F)F)c(F)cc4[nH]3)cc2)c1 |  | 15.5 | 
N#Cc1cccc(-c2ccc(C(=C3CCN(C(=O)c4cccs4)CC3)c3nc4cc(C(F)(F)F)c(F)cc4[nH]3)cc2)c1 | > 3 |  | 
Cn1cccc1C(=O)N1CCC(=C(c2ccc(-c3cccc(C#N)c3)cc2)c2nc3cc(F)c(C(F)(F)F)cc3[nH]2)CC1 | > 3 |  | 
CCN(CC)C(=O)N1CCC2(CC1)CC2(c1ccc(-c2cccc(C#N)c2)cc1)c1nc2cc(F)c(C(F)(F)F)cc2[nH]1 (configuration not stated) | > 3 | 221 | 
N#Cc1cccc(-c2ccc(C3(c4nc5cc(C(F)(F)F)c(F)cc5[nH]4)CC34CCNCC4)cc2)c1 (configuration not stated) | > 3 |  | 
N#Cc1cccc(-c2ccc(C(=C3CCN(CC4CC4)CC3)c3nc4cc(Cl)cc(Cl)c4[nH]3)cc2)c1 | > 3 | 87 | 
N#CCc1cccc(-c2ccc(C(=C3CCN(CC4CC4)CC3)c3nc4cc(C(F)(F)F)c(F)cc4[nH]3)cc2)c1 | > 3 | 26 | 
